MT1-MMP txn act: activates MT1-MMP transcription. HT1080 MT1-MMP promoter luciferase reporter, luminescence, overnight; stronger effect = higher value. activation factor at 10 µM. 86,000 compounds, 0.16% hits;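 active means activation factor of at least 2 for MT1-MMP transcription at 10 µM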
TNAP act DEA: activators of human TNAP at intermediate phosphate acceptor; P05186; purified TNAP, CDP-star luminescence, 100 mM DEA, 30 min; stronger effect = higher value; scale: 0 levamisole-inhibited, 1 vehicle-only enzyme; activation factor at 20 µM; 64,000 tested, under 10 active; AID 813;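 active means activation factor of at least 2 at 20 µM, relative to controls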
RORA act: activators of human nuclear receptor RORA; CHO-K1 Gal4-RORA LBD luciferase reporter, luminescence; percent increase over mock-subtracted basal signal; activation, % at 10 µM; 65,000 compounds, 1.5% hits;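 active means activation above the mean of all tested compounds plus 3 SD, cut at about 49% in these data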;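 further: 0% = DMSO-treated RORA cells and 100% = added signal equal to DMSO minus mock-transfected cells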
Target sequence (P35398 whole entry, looked up, the tested form may be a part): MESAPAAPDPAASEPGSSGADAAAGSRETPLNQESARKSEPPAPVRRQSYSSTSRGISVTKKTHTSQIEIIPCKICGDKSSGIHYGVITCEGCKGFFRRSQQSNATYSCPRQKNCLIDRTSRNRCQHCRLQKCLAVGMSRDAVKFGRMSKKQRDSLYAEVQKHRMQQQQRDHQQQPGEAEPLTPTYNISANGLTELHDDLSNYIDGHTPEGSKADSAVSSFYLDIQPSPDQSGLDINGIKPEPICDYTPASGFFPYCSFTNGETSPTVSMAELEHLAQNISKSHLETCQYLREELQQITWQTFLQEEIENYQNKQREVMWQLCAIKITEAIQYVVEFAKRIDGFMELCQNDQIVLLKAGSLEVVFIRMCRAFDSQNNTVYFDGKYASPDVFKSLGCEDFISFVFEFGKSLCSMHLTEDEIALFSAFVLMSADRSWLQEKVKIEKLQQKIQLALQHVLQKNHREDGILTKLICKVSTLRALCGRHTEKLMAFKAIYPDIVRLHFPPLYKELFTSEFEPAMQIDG
SF1 activator: activates the human nuclear receptor SF-1; Q13285; CHO-K1 Gal4-SF-1 LBD luciferase reporter; % increase over DMSO SF-1-specific signal; activation, % at 10 µM; 65,000 compounds, 1.9% hits;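 active means activation above the mean activation of all tested compounds plus 3 SD, cut at about 50% in these data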
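Assay system – CHO-K1 cells with Gal4–hSF-1 LBD chimera plus Gal4-driven luciferase · Quantity – 4,000 cells per well · Times – compound added 1 h post-seeding, 20 h exposure at 37 °C, 5% CO2 · Measured by – luciferase light emission · Benchmarks – DMSO and mock-transfected background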
MMP13 inh: blocks human MMP13 activity; P45452; inhibition, % at 4 µM; AID 570; MMP-13 fTHP FRET cleavage, Mca fluorescence; 65,000 compounds, 0.07% hits;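 active means inhibition above the mean of compound-free control plate wells plus 3 SD, cut at about 14% in these data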;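 further: 0% = DMSO wells and 100% = wells with reference MMP-13 inhibitor after basal subtraction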
* hit, by the source's call. The list is not random: actives were taken first. Their share in the collection is about 2.1%.

`c1ccc(N2CCN(c3nc4cc5c(cc4s3)OCCO5)CC2)cc1` gave MT1-MMP txn act 1.3, TNAP act DEA 0.9, RORA act 77.0*, SF1 activator 61.4* and MMP13 inh 5.6.
Screening Cc1ccc(C)c(-n2c(C)cc(/C=N/NC(=O)c3c(C)nc4cc(C)ccn34)c2C)c1 returned MT1-MMP txn act 1.2.
CCCCn1cnc2c(cnn2-c2ccc(Cl)cc2)c1=O was read as MT1-MMP txn act 1.4, TNAP act DEA 0.9, RORA act 27.7, SF1 activator 64.8* and MMP13 inh -1.1.
COCCn1c(C)cc(C(=O)COC(=O)C23CC4CC(CC(O)(C4)C2)C3)c1C was read as MT1-MMP txn act 0.6, TNAP act DEA 0.9, RORA act 12.9, SF1 activator 77.2* and MMP13 inh -1.4.
Screening c1c2c(cc3sc(N4CCOCC4)nc13)OCCO2 returned MT1-MMP txn act 0.2, TNAP act DEA 0.9, RORA act -68.9, SF1 activator -64.8 and MMP13 inh 1.3.
`CCOC(=O)N1CCN(CC(=O)Nc2ccc(Oc3ccccc3)cc2)CC1` gave MT1-MMP txn act 1.1.
`COc1ccc2c(c1)S/C(=C\C(=O)c1ccncc1)N2C` gave MT1-MMP txn act 1.4, TNAP act DEA 0.9, RORA act 57.6*, SF1 activator 46.0 and MMP13 inh 10.8.
Screening CCCC(=O)Nc1ccc(NC(=O)c2ccccn2)cn1 returned MT1-MMP txn act 0.9, TNAP act DEA 1, RORA act 89.1*, SF1 activator 27.4 and MMP13 inh 0.8.
Screening COc1ccc(Nc2nc(CC(C)=O)ns2)cc1 returned MT1-MMP txn act 1.7.
For COc1ccc(NC(=O)c2cc(-c3ccc(C)o3)nc3ccccc23)cc1OC the results were MT1-MMP txn act 1.2, TNAP act DEA 1, RORA act 53.0*, SF1 activator 23.6 and MMP13 inh -4.6.
COc1cccc(-c2nc(-c3ccc(NC(=O)c4cccnc4)cc3)no2)c1 was read as MT1-MMP txn act 1.3, TNAP act DEA 0.9, RORA act 51.3*, SF1 activator 54.6* and MMP13 inh 2.4.
For COc1ccc(-c2cc(-c3cc(F)ccc3O)[nH]n2)cc1OC the results were MT1-MMP txn act 2.3*, TNAP act DEA 1.1, RORA act 4.0, SF1 activator 36.4 and MMP13 inh -4.2.
For COc1ccc(-n2nc3cc(C)c(N)c(Br)c3n2)cc1 the results were MT1-MMP txn act 1.5, TNAP act DEA 0.8, RORA act 49.7*, SF1 activator 64.2* and MMP13 inh -49.5.
For N#Cc1nc(COc2ccccc2Cl)oc1N1CCCCCC1 the results were MT1-MMP txn act 1.1, TNAP act DEA 0.8, RORA act 16.8, SF1 activator -18.1 and MMP13 inh 6.0.
Screening Cc1cc(C(=O)COc2ncnc3sccc23)c(C)n1C1CC1 returned MT1-MMP txn act 1.5, TNAP act DEA 0.9, RORA act 33.9, SF1 activator 10.7 and MMP13 inh 6.6.
N#Cc1c(N2CCCC2)nc(N)c2c(N)nc(N3CCCC3)cc12 was read as MT1-MMP txn act 1.2, TNAP act DEA 0.9, RORA act 28.0, SF1 activator 49.5* and MMP13 inh -260.5.
Cc1cc(C)cc(-n2nnc(C(=O)NCc3ccco3)c2N)c1 was read as MT1-MMP txn act 1.2, TNAP act DEA 0.8, RORA act 10.2, SF1 activator 11.9 and MMP13 inh 1.9.
For CC1(C)SC2[C@H](NC(=O)C(NC(=O)N3CCNC3=O)c3ccccc3)C(=O)N2C1C(=O)O (some centres not stated) the results were MT1-MMP txn act 1.2, TNAP act DEA 0.9, RORA act -14.2, SF1 activator -0.5 and MMP13 inh -0.8.
Screening Cc1ccc(O)c(-c2cc(-c3ccccc3F)[nH]n2)c1 returned MT1-MMP txn act 1.5.
`CCC1=C2CC[C@H]3C(=O)NC(=O)[C@H]3[C@H]2[C@@]2(C)C(=NCC3CC3)OC(=O)N2C1=O` gave MT1-MMP txn act 1.1.
Screening CN(C)c1ccc(Nc2nc(-c3cccnc3)cs2)cc1 returned MT1-MMP txn act 2*, TNAP act DEA 0.8, RORA act 9.5, SF1 activator 13.7 and MMP13 inh -0.1.
Screening O=C(c1ccco1)N1CCN(c2ccc(Cl)cc2)CC1 returned MT1-MMP txn act 1.6, TNAP act DEA 0.9, RORA act 98.2*, SF1 activator 46.1 and MMP13 inh 0.9.
For Nc1c(C(=O)NCc2ccco2)nnn1-c1ccccc1 the results were MT1-MMP txn act 1.5, TNAP act DEA 1, RORA act 8.6, SF1 activator 55.3* and MMP13 inh -1.3.

Screening data (PubChem)
